Results as given in ChEMBL document CHEMBL3593222, “6-Phenoxy-2-phenylbenzoxazoles, novel inhibitors of receptor for advanced glycation end products (RAGE)” (Bioorg Med Chem, 2015).
Active and inactive are the calls of the source. The rule behind the calls is not given here.

What was measured:
[1] = target: Advanced glycosylation end product-specific receptor (Homo sapiens) (UniProt Q15109); experiment: Inhibition of human RAGE-amyloid beta-42 interaction at 4 uM preincubated for 30 mins measured after 1 hr by FRET assay relative to control
How it was run: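 Biotinylated human RAGE (2.5 µg) was premixed with 200 ng Cy3-streptavidin in PBS for 30 min at rt. Aβ42-FITC (50 µL of 40 nM) and compound (50 µL of 4 µM) were then added, in 200 µL final volume with 0.1% DMSO. Fluorescence was read 1 h later. FRET efficiency was computed from donor emission with and without acceptor, and percent inhibition was taken against vehicle. Triplicate.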

HT-22 = experiment: (§1) Cytotoxicity against mouse HT22 cells assessed as cell viability at 10 uM after 18 hrs by MTT assay; type: cell-based; details: ht-22, 18 h, 10 µM
How it was run: (§2)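 HT22 cells were grown in DMEM with 10% FBS and penicillin/streptomycin at 37 °C in 5% CO2, and seeded at 5000 cells/well. Next day they were exposed to 10 µM compound for 18 h. MTT was then added for 3 h, formazan dissolved in acidic 2-propanol, and OD read at 570 nm. Viability is blank-corrected absorbance relative to control. Run in triplicate.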

[2] = as §1; type: cell-based, HT-22; details: HT22 cells, read-out: Activity; how it was run: as §2

Advanced glycosylation end product-specific receptor (Homo sapiens), sequence (Q15109 whole entry): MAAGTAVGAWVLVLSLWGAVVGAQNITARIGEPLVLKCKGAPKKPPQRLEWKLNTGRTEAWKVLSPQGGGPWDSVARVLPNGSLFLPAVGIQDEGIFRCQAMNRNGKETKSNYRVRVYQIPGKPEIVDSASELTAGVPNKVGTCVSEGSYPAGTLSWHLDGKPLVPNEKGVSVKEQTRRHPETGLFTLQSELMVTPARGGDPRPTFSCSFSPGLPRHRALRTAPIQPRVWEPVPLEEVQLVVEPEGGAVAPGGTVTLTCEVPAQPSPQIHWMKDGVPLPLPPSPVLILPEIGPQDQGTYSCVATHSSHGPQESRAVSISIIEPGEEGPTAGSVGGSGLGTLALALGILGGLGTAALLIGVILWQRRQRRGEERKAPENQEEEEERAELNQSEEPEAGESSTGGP

Compound	inhibition [1]	Activity (HT-22)	viability at 18 h, 10 µM [2]
CC(C)(C)OC(=O)N1CCC(COc2ccc(-c3nc4ccc(Oc5ccc(Cl)cc5)cc4o3)cc2)CC1	inactive	Non-toxic	
CC(C)(C)OC(=O)N1CCC(Oc2ccc(-c3nc4ccc(Oc5ccc(Cl)cc5)cc4o3)cc2)CC1	inactive	Non-toxic	
N[C@H]1CCN(CCCOc2ccc(-c3nc4ccc(Oc5ccc(Cl)cc5)cc4o3)cc2)C1	29.9%	Non-toxic	
OCCN1CCN(CCCOc2ccc(-c3nc4ccc(Oc5ccc(Cl)cc5)cc4o3)cc2)CC1	3.3%		3.3%
CC(C)N1CCC(Oc2ccc(-c3nc4ccc(Oc5ccc(Cl)cc5)cc4o3)cc2)CC1	12.7%		86.5%
Clc1ccc(Oc2ccc3nc(-c4ccc(OC5CCNCC5)cc4)oc3c2)cc1	20.6%		20.6%
Clc1ccc(Oc2ccc3nc(-c4ccc(OCCN5CCCCC5)cc4)oc3c2)cc1	18.5%		21.4%
CCN1CCC(COc2ccc(-c3nc4ccc(Oc5ccc(Cl)cc5)cc4o3)cc2)CC1	2.1%		4.1%
CC(C)(C)OC(=O)N[C@H]1CCN(CCCOc2ccc(-c3nc4ccc(Oc5ccc(Cl)cc5)cc4o3)cc2)C1	16.6%		58.2%
CCN1CCC(Oc2ccc(-c3nc4ccc(Oc5ccc(Cl)cc5)cc4o3)cc2)CC1	15.3%		38.2%
CC(C)N1CCC(COc2ccc(-c3nc4ccc(Oc5ccc(Cl)cc5)cc4o3)cc2)CC1	26.2%	Non-toxic	
CC(C)(C)c1ccc(Oc2ccc3nc(-c4ccc(OCCCN5CC[C@H](N)C5)cc4)oc3c2)cc1	54.7%		60.3%
Clc1ccc(Oc2ccc3nc(-c4ccc(OCC5CCNCC5)cc4)oc3c2)cc1	inactive		29%
CC(C)COC(=O)N1CCN(CCCOc2ccc(-c3nc4ccc(Oc5ccc(Cl)cc5)cc4o3)cc2)CC1	41.2%	Non-toxic	
CCN(CC)CCCOc1ccc(-c2nc3ccc(Oc4ccc(C(F)(F)F)cc4)cc3o2)cc1	34.9%	Non-toxic	
CN1CCC(Oc2ccc(-c3nc4ccc(Oc5ccc(Cl)cc5)cc4o3)cc2)CC1	19.5%		74.3%
N[C@@H]1CCN(CCCOc2ccc(-c3nc4ccc(Oc5ccc(Cl)cc5)cc4o3)cc2)C1	19.6%	Non-toxic	
COC(=O)N1CCN(CCCOc2ccc(-c3nc4ccc(Oc5ccc(Cl)cc5)cc4o3)cc2)CC1	inactive	Non-toxic	
CC(C)(C)OC(=O)N[C@H]1CCN(CCCOc2ccc(-c3nc4ccc(Oc5ccc(C(C)(C)C)cc5)cc4o3)cc2)C1	61.6%		8.2%
CCN(CC)CCOc1ccc(-c2nc3ccc(Oc4ccc(Cl)cc4)cc3o2)cc1	33.5%		85.2%
CC(=O)N1CCC(COc2ccc(-c3nc4ccc(Oc5ccc(Cl)cc5)cc4o3)cc2)CC1	inactive		32.7%
CC(=O)N1CCC(Oc2ccc(-c3nc4ccc(Oc5ccc(Cl)cc5)cc4o3)cc2)CC1	20%	Non-toxic	
CCN(CC)CCCOc1ccc(-c2nc3ccc(Oc4ccc(F)cc4)cc3o2)cc1	5.4%	Non-toxic	
CC(C)(C)c1ccc(Oc2ccc3nc(-c4ccc(OCCCN5CC[C@@H](N)C5)cc4)oc3c2)cc1	inactive		12.8%
CC(C)(C)OC(=O)N[C@@H]1CCN(CCCOc2ccc(-c3nc4ccc(Oc5ccc(Cl)cc5)cc4o3)cc2)C1	90.2%		63.2%
CCN(CC)CCCOc1ccc(-c2nc3ccc(Oc4ccc(Cl)cc4)cc3o2)cc1	4.9%		32.1%
CCN(CC)CCCOc1ccc(-c2nc3ccc(Oc4ccc(C(C)(C)C)cc4)cc3o2)cc1	inactive		74.1%
CCOC(=O)N1CCN(CCCOc2ccc(-c3nc4ccc(Oc5ccc(Cl)cc5)cc4o3)cc2)CC1	6.6%	Non-toxic	
CC(C)(C)OC(=O)N[C@@H]1CCN(CCCOc2ccc(-c3nc4ccc(Oc5ccc(C(C)(C)C)cc5)cc4o3)cc2)C1	26.8%	Non-toxic	

Now from value to compound, other results behind:

inhibition [1]	Compound	Activity (HT-22)	viability at 18 h, 10 µM [2]
30.3%	Fc1ccc(Oc2ccc3nc(-c4ccc(OCCCN5CCCCC5)cc4)oc3c2)cc1	Non-toxic	
inactive	Clc1ccc(Oc2ccc3nc(-c4ccc(OCCCN5CCCC5)cc4)oc3c2)cc1	Non-toxic	
42.7%	FC(F)(F)c1cccc(Oc2ccc3nc(-c4ccc(OCCCN5CCCCC5)cc4)oc3c2)c1		4.4%
32.1%	FC(F)(F)c1ccc(Oc2ccc3nc(-c4ccc(OCCCN5CCOCC5)cc4)oc3c2)cc1	Non-toxic	
44.3%	FC(F)(F)c1ccc(Oc2ccc3nc(-c4ccc(OCCCN5CCCCC5)cc4)oc3c2)cc1		93.4%
inactive	Clc1ccc(Oc2ccc3nc(-c4ccc(OCCCN5CCOCC5)cc4)oc3c2)cc1	Non-toxic	
inactive	FC(F)(F)c1cccc(Oc2ccc3nc(-c4ccc(OCCCN5CCOCC5)cc4)oc3c2)c1	Non-toxic	
24.1%	CCN(CC)CCCOc1ccc(-c2nc3ccc(Oc4cccc(C(F)(F)F)c4)cc3o2)cc1	Non-toxic	
2.2%	Clc1ccc(Oc2ccc3nc(-c4ccc(OCCCN5CCCCC5)cc4)oc3c2)cc1		32.4%
inactive	CC(C)(C)c1ccc(Oc2ccc3nc(-c4ccc(OCCCN5CCCCC5)cc4)oc3c2)cc1		49.4%
24.3%	CN1CCN(CCCOc2ccc(-c3nc4ccc(Oc5ccc(Cl)cc5)cc4o3)cc2)CC1		69.3%
25.7%	Clc1ccc(Oc2ccc3nc(-c4ccc(OCCN5CCOCC5)cc4)oc3c2)cc1	Non-toxic	
27.8%	CC(C)(C)OC(=O)N1CCN(CCCOc2ccc(-c3nc4ccc(Oc5ccc(C(F)(F)F)cc5)cc4o3)cc2)CC1		7.9%
16.6%	CC(C)(C)C1CCN(CCCOc2ccc(-c3nc4ccc(Oc5ccc(Cl)cc5)cc4o3)cc2)CC1		32.2%
inactive	CC(C)(C)c1ccc(Oc2ccc3nc(-c4ccc(OCCCN5CCCC5)cc4)oc3c2)cc1	Non-toxic	
42.7%	Clc1ccc(Oc2ccc3nc(-c4ccc(OCCCN5CCNCC5)cc4)oc3c2)cc1		18.5%
inactive	CC(C)(C)c1ccc(Oc2ccc3nc(-c4ccc(OCCCN5CCOCC5)cc4)oc3c2)cc1	Non-toxic	
56.7%	Fc1ccc(Oc2ccc3nc(-c4ccc(OCCCN5CCOCC5)cc4)oc3c2)cc1	Non-toxic	
